Source: PubChem
This is a sample that favours compounds with a hit; in the whole collection about 6% have one here.
E coli WT exp – E. coli BW25113 growth inhibition, expanded screen. OD600 absorbance. growth inhibition, % at 100 µM. 98,000 tested, 0.15% active. AID 710;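 active = growth inhibition above about 50% at one test dose, limit read from the data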;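 also: growth measured after 20 h incubation at 37 °C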
EphB4 ephrin blk – antagonists of human EphB4-ephrin-B2 interaction | EphB4 LBD / TNYL-RAW-Alexa532 peptide, fluorescence polarization | inhibition, % at 7 µM | 97,000 tested, 0.15% active;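 active = inhibition above the screen-wide mean inhibition plus 3 SD, cut at about 15% in these data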;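 also: 0% = DMSO wells and 100% = excess unlabeled TNYL-RAW peptide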
PostGolgi ctrl – growth of the yeast control strain, post-Golgi counter-screen. efflux-deficient yeast background strain, growth absorbance A615, 16 h. inhibition, % at 10 µM. 98,000 tested, 5% active
PostGolgi yeast – growth inhibition of a yeast mutant, post-Golgi transport screen; post-Golgi transport phenotypic cell assay; inhibition, % at 10 µM; 98,000 tested, 0.9% active; AID 739;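 also: yeast cells grown in 1536-well plates; yeast grown about 18 h at 30C before absorbance read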
tolC growth inh – blocks growth of E. coli BW25113 tolC mutant; OD615; growth inhibition, % at 10 µM (by protocol); 65,000 tested, 2.2% active; AID 573;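 active = growth inhibition at or above a cutoff equal to the mean over every tested compound plus 3 SD, cut at about 60% in these data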;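 also: growth measured after 20 h incubation at 37 °C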
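Test system – E. coli BW25113 ΔtolC::kan, tolC deletion mutant strain · Detection – OD at 615 nm · Buffer or medium – LB with kanamycin 50 µg/mL · Times – 20 h compound exposure of bacteria at 37 °C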
Starred values were filed as active, the others as inactive; / = no result shown. Rule as the data show it, unless noted: active = inhibition above about 30%; inactive = the rest.

SMILES	E coli WT exp	EphB4 ephrin blk	PostGolgi ctrl	PostGolgi yeast	tolC growth inh
O=C(Nc1cccc(C(F)(F)F)c1)c1cccnc1N1CCN(c2ccccc2)CC1	-7	2	13	-4	/
Cc1c(C(=O)OCCOc2ccccc2)[nH]c2c1C(=O)CCC2	-8	6	14	-6	63*
CCc1ccc2[nH]c(=O)c(CN(Cc3nnnn3C3CCCC3)C3CCCCC3)cc2c1	-7	/	16	-1	48
N#CC1=C(c2ccccc2)/C(=C/c2ccccc2)OC1=O	-9	-2	51*	11	/
Cc1ccc2nc(N3CCN(Cc4nnnn4Cc4ccccc4)CC3)c(C#N)cc2c1	-39	-5	20	-5	12
Cc1sc(NC(=O)c2ccco2)c(C(c2cccnc2)N2CCN(C)CC2)c1C (centres undefined)	3	3	15	-4	/
O=C(CSc1nc2ccccc2o1)Nc1nc2c(s1)CCCC2	/	/	/	/	63*
CC(C)C(c1nnnn1C(C)(C)C)N1CCN(c2cccc(Cl)c2)CC1 (centres undefined)	-25	-2	90*	6	24
COc1cc(-c2nnc(SCc3ccccc3Cl)o2)cc(OC)c1OC	-1	9	15	1	77*
CCCNC(=S)Nc1ccc2nc(-c3ccccn3)c(-c3ccccn3)nc2c1	0	0	9	-1	/
CC1Cc2ccccc2N1c1nc(C2CC2)nc2c1nnn2Cc1ccccc1 (centres undefined)	/	-7	/	/	/
CCOC(=O)/C(C#N)=C\c1ccc2c(c1)OCO2	/	-7	/	/	/
O=C(c1sc2ccccc2c1Cl)N(Cc1ccccc1)C1CCS(=O)(=O)C1 (centres undefined)	-17	7	23	-15	/
Cc1ccc(Cn2ccc(NC(=O)c3cc(-c4ccc5c(c4)OCO5)on3)n2)cc1	-18	4	35*	1	-13
O=C(c1cccs1)N1CCN=C1SCc1cccnc1	-11	2	31*	6	-18
CNC(=O)c1sccc1SCc1c(Cl)cccc1Cl	7	6	46*	-4	/
O=C(c1cc(-c2ccc(Cl)cc2)n(-c2ccc(Cl)cc2)n1)N1CCOCC1	-4	3	38*	9	/
O=C(c1ccccc1)n1nc(-c2ccccc2)nc1NCc1ccco1	1	1	8	0	7
O=C(NCc1ccco1)c1ccccc1NS(=O)(=O)c1ccc(Br)s1	13	-6	20	5	/
NS(=O)(=O)c1ccc(NC(=O)CSc2nnc(Cc3cccs3)n2-c2ccccc2)cc1	-1	6	34*	-8	22
Cc1ccc(NC(=O)c2ccccc2O)cc1	43	/	25	5	92*
C=CCn1c(SCn2nnc3ccccc3c2=O)nnc1-c1ccc(Br)cc1	-1	6	19	24	17
CC1CCc2cc(F)ccc2N1C(=O)C1(C)CC1(Cl)Cl (centres undefined)	10	-4	17	-2	/
CC(=O)Nc1cccc(OCC(O)Cn2cnc3ccccc32)c1 (centres undefined)	0	1	1	-5	-23
Cc1cc(NS(=O)(=O)c2ccc(NC(=O)NC3CCCCC3)cc2)no1	2	-4	16	1	5
SMILES	E coli WT exp	EphB4 ephrin blk	PostGolgi ctrl	PostGolgi yeast	tolC growth inh
COc1ccccc1-c1nnc2sc(-c3cc4ccccc4o3)nn12	-3	-9	41*	-7	10
O=C(Cn1cc(C(=O)c2cccs2)c2ccccc21)NCc1ccc2c(c1)OCO2	-18	4	22	7	36
CCNC(=O)NC(=O)C(C)Sc1nc2ccccc2n1CC(C)C (centres undefined)	7	2	32*	-3	/
O=C(CCCN1C(=O)c2cccc3cccc(c23)C1=O)N1CCc2ccccc2C1	-13	-10	8	23	/
CCCn1c(=O)c(C(=O)Nc2nnc(C)s2)c(O)c2ccccc21	/	/	/	/	80*
O=C1CC(c2ccc(F)cc2)CC(O)=C1C=NCCN1CCNCC1 (centres undefined)	/	8	/	/	/
Cc1nc2ccc(NS(=O)(=O)c3ccc4c(c3)OCCO4)cc2s1	-8	1	15	-1	/
CCOC(=O)c1cnc(SC)nc1Oc1cccc(NC(=O)c2cccc(Cl)c2Cl)c1	-29	-3	6	0	/
Cc1nnc(SCC(=O)Nc2sccc2C(N)=O)n1Cc1ccccc1	-1	-7	32*	6	-8
O=c1c2nnn(Cc3ccccc3)c2ncn1-c1ccccc1	-3	7	34*	-3	-13
Cc1ccc(Cn2ccc(NC(=O)CCSc3nc(-c4ccco4)cc(C(F)(F)F)n3)n2)cc1	-23	12	50*	2	31
